{"data": "Assay results pooled from the literature", "GSK3B": "Glycogen synthase kinase-3 beta (GSK3B, Homo sapiens, UniProt P49841)", "PIKFYVE": "1-phosphatidylinositol 3-phosphate 5-kinase (PIKFYVE, Homo sapiens, UniProt Q9Y2I7)", "CELA1": "Chymotrypsin-like elastase family member 1 (CELA1, Sus scrofa, UniProt P00772)", "PIK3CA": "Phosphatidylinositol 4,5-bisphosphate 3-kinase catalytic subunit alpha isoform (PIK3CA, Homo sapiens, UniProt P42336)", "PDE9A": "High affinity cGMP-specific 3',5'-cyclic phosphodiesterase 9A (PDE9A, Homo sapiens, UniProt O76083)", "MAP2K1": "Dual specificity mitogen-activated protein kinase kinase 1 (MAP2K1, Homo sapiens, UniProt Q02750)", "note": "Protocols differ between the studies behind these lines."}
{"Structure (SMILES)": "Cc1cccc(Nc2ccccc2C(=O)O)c1C", "target": "UDP-glucuronosyltransferase 1A9 (UGT1A9, Homo sapiens, UniProt O60656)", "test": "enzyme activity, inhibitor", "system": "human, liver microsomes", "IC50 [µM]": 8.9}
{"Structure (SMILES)": "C=C(C)CCOP(=O)(O)OP(=O)(O)OP(=O)(O)OC[C@H]1O[C@@H](n2cnc3c(N)ncnc32)[C@H](O)[C@@H]1O", "target": "GSK3B", "test": "enzyme activity, inhibitor, radiometric", "IC50 [µM]": 4.3}
{"Structure (SMILES)": "CCC(O)(C#Cc1ccc2[nH]c3c(c2c1)-c1nc(N)ncc1CCC3)CC", "target": "PIKFYVE", "test": "enzyme activity, inhibitor, ADP detection", "IC50 [µM]": 0.0018}
{"Structure (SMILES)": "C[C@@H]1O[C@@H](OC[C@H]2O[C@@H](Oc3c(-c4ccc(O)cc4)oc4cc(O)cc(O)c4c3=O)[C@H](O[C@@H]3O[C@H](CO)[C@@H](O)[C@H](O)[C@H]3O)[C@@H](O)[C@@H]2O)[C@H](O)[C@H](O)[C@H]1O", "target": "Prostaglandin G/H synthase 2 (PTGS2, Ovis aries, UniProt P79208)", "test": "enzyme activity, inhibitor, absorbance", "IC50 [µM]": 45.2}
{"Structure (SMILES)": "CC(C)C[C@H](CC(=O)NO)C(=O)N[C@@H](Cc1ccccc1)C(=O)NCCN1CCOCC1", "target": "Collagenase 3 (Rattus norvegicus, UniProt P23097)", "test": "enzyme activity, inhibitor, absorbance", "IC50 [µM]": 0.015}
{"Structure (SMILES)": "CCNC(=O)[C@H](CCCNC(=N)CCl)NC(=O)c1ccccc1", "target": "Protein-arginine deiminase type-1 (PADI1, Homo sapiens, UniProt Q9ULC6)", "test": "enzyme activity, inhibitor", "IC50 [µM]": 2.8}
{"Structure (SMILES)": "CC(C)(C#Cc1ccc2[nH]c3c(c2c1)-c1nc(N)ncc1CCC3)NS(C)(=O)=O", "target": "PIKFYVE", "test": "target engagement in cells, BRET", "IC50 [µM]": 1.6}
{"Structure (SMILES)": "Cc1ccc(C(C)C)cc1NC(=O)COC(=O)c1ccc(O)cc1", "target": "CELA1", "test": "enzyme activity, inhibitor, absorbance", "IC50 [µM]": 81.9}
{"Structure (SMILES)": "CNC(=O)c1cc2c(Oc3ccc(NC(=O)C4(C(=O)Nc5ccc(F)cc5)CC4)cc3)ccnc2cc1OC", "target": "Vascular endothelial growth factor receptor 2 (KDR, Homo sapiens, UniProt P35968)", "test": "enzyme activity, inhibitor, TR-FRET", "IC50 [µM]": 0.0121}
{"Structure (SMILES)": "O=C1NC(=S)S/C1=C\\c1csc2ccc(Cl)cc12", "target": "PIK3CA", "test": "enzyme activity, inhibitor, radiometric", "IC50 [µM]": 30}
{"Structure (SMILES)": "CCn1c(-c2nc3ccc(C(=O)N4CCCC(N)C4)cc3n2C)cc2ccccc21 (stereo not shown)", "target": "Vasopressin V1a receptor (AVPR1A, Homo sapiens, UniProt P37288)", "test": "calcium signal, antagonist, fluorescence", "IC50 [µM]": "> 50.1"}
{"Structure (SMILES)": "CC(C)(O)CC#Cc1ccc2[nH]c3c(c2c1)-c1nc(N)ncc1CCC3", "target": "PIKFYVE", "test": "target engagement in cells, BRET", "IC50 [µM]": 0.29}
{"Structure (SMILES)": "COc1ccc(C2=NN(C3CCCCCC3)C(=O)[C@@H]3CC=CC[C@H]23)cc1-c1ccc(C(N)=O)cc1 (relative stereo)", "target": "PDE9A", "test": "enzyme activity, inhibitor", "IC50 [µM]": "> 10"}
{"Structure (SMILES)": "CC(C)(C#Cc1ccc2[nH]c3c(c2c1)-c1nc(N)ncc1CCC3)CO", "target": "PIKFYVE", "test": "target engagement in cells, BRET", "IC50 [µM]": 2.16}
{"Structure (SMILES)": "COc1cc(O)c(/C=C2\\SC(=S)NC2=O)c(OC)c1", "target": "PIK3CA", "test": "enzyme activity, inhibitor, radiometric", "IC50 [µM]": 11}
{"Structure (SMILES)": "CN1CCN(c2ccc(Nc3ncc4cc(C#N)c(=O)n(C5CCCC5)c4n3)cc2)CC1", "target": "Dual specificity tyrosine-phosphorylation-regulated kinase 2 (DYRK2, Homo sapiens, UniProt Q92630)", "test": "enzyme activity, inhibitor", "IC50 [µM]": 30.6}
{"Structure (SMILES)": "O=C1NC(=S)S/C1=C\\c1ccccc1[N+](=O)[O-]", "target": "PIK3CA", "test": "enzyme activity, inhibitor, radiometric", "IC50 [µM]": "> 100"}
{"Structure (SMILES)": "O=C(O)CC[C@H](NC(=O)N[C@@H](CCCCNC(=O)[C@H](Cc1ccc2ccccc2c1)NC(=O)[C@H]1CC[C@H](CNC(=O)CN2CCN(CC(=O)O)CCN(CC(=O)O)CCN(CC(=O)O)CC2)CC1)C(=O)O)C(=O)O", "target": "Glutamate carboxypeptidase 2 (FOLH1, Homo sapiens, UniProt Q04609)", "test": "ligand displacement in cells, radioligand", "IC50 [µM]": 0.0122}
{"Structure (SMILES)": "O=C1NC(=S)S/C1=C\\c1cc([N+](=O)[O-])ccc1O", "target": "PIK3CA", "test": "enzyme activity, inhibitor, radiometric", "IC50 [µM]": 23}
{"Structure (SMILES)": "Nc1ncc(-c2nc(N3CCOCC3)nc(N3[C@@H]4CC[C@H]3COC4)n2)c(C(F)F)n1", "target": "PIK3CA", "test": "ligand displacement, TR-FRET", "IC50 [µM]": 0.033}
{"Structure (SMILES)": "CC1=C(C#N)[C@@H](c2ccc(C#N)cc2S(C)(=O)=O)N(C)C(=O)N1c1cccc(C(F)(F)F)c1", "target": "CELA1", "test": "enzyme activity, inhibitor", "IC50 [µM]": "> 30"}
{"Structure (SMILES)": "Cc1ccc(C(C)C)cc1NC(=O)COC(=O)/C=C/c1ccc(O)cc1", "target": "CELA1", "test": "enzyme activity, inhibitor, absorbance", "IC50 [µM]": 23.3}
{"Structure (SMILES)": "CC(C)(C)c1c(O)ccc(/C=C2\\SC(=S)NC2=O)c1C(C)(C)C", "target": "PIK3CA", "test": "enzyme activity, inhibitor, radiometric", "IC50 [µM]": 30}
{"Structure (SMILES)": "C/C=C1\\NC(=O)[C@H](C)NC(=O)[C@@H](NC(=O)[C@H](Cc2ccc(O)cc2)NC(=O)[C@@H](NC(=O)/C(C)=C/C)C(C)C)[C@@H](C)OC(=O)[C@H](CCCc2ccc(O)cc2)NC(=O)[C@@H](CCC(=O)OC)NC1=O", "target": "CELA1", "test": "enzyme activity, inhibitor, absorbance", "IC50 [µM]": 2.23}
{"Structure (SMILES)": "C[C@H](CS)C(=O)N1CCC[C@H]1C(=O)O", "target": "Beta-lactamase L1 (Stenotrophomonas maltophilia, UniProt P52700)", "test": "enzyme activity, inhibitor", "IC50 [µM]": 73.7}
{"Structure (SMILES)": "CC(C)=CCc1c(O)cc(O)c2c1O[C@H](c1ccc(O)cc1)CC2=O", "target": "Cytochrome P450 1A1 (CYP1A1, Homo sapiens, UniProt P04798)", "test": "enzyme activity, inhibitor, fluorescence", "conditions": "15 min, pH 7.4", "IC50 [µM]": 0.38}
{"Structure (SMILES)": "CCCCC1CCCc2c1[nH]c(=O)c(C#N)c2-c1ccc(C)cc1 (stereo not shown)", "target": "PDE9A", "test": "enzyme activity, inhibitor, radiometric", "IC50 [µM]": 0.0612}
{"Structure (SMILES)": "Cc1cnc(-c2ccc(-c3ccc(NC(=O)Nc4c(F)cc(F)cc4F)cc3F)c3c2C(=O)NC3)[nH]1", "target": "MAP2K1", "test": "enzyme activity, inhibitor", "IC50 [µM]": 0.0426}
{"Structure (SMILES)": "COC(=O)C1=C(C)NC(C)=C(C(=O)OC)C1c1ccccc1[N+](=O)[O-]", "target": "GSK3B", "test": "enzyme activity, inhibitor, ADP detection", "IC50 [µM]": 27.6}
{"Structure (SMILES)": "CC(C)(C)n1nc(-c2ccc3nc(OC4CC4)ccc3c2)c(C(N)=O)c1N", "target": "MAP2K1", "test": "cell-free assay", "IC50 [µM]": 2.38}
{"Structure (SMILES)": "CC1(C)C(/C=C/C=C2/N(CCCc3ccccc3)c3ccc(Cl)cc3C2(C)C)=[N+](CCCc2ccccc2)c2ccc(Cl)cc21", "target": "Protein arginine N-methyltransferase 8 (PRMT8, Homo sapiens, UniProt Q9NR22)", "test": "enzyme activity, inhibitor, radiometric", "IC50 [µM]": 1.87}
{"Structure (SMILES)": "Cc1ccc(C(C)C)cc1NC(=O)COC(=O)c1ccc(O)c(O)c1", "target": "CELA1", "test": "enzyme activity, inhibitor, absorbance", "IC50 [µM]": 24.3}
{"Structure (SMILES)": "O=C1NC(=S)SC1=Cc1ccc2nccnc2c1", "target": "PIK3CA", "test": "enzyme activity, inhibitor, radiometric", "IC50 [µM]": 0.0028}
{"Structure (SMILES)": "CCn1ncc2c1-c1cnc(N)c(c1)O[C@H](C)c1cc(F)ccc1-c1nn(C)nc1C2", "target": "Protein-tyrosine kinase 6 (PTK6, Homo sapiens, UniProt Q13882)", "test": "enzyme activity, inhibitor, radiometric", "IC50 [µM]": 0.184}
